# LYPLA1 counter – blocks human lysophospholipase 1, a PME1 counter-screen. 0.16% of 320,000 active. inhibition, % at 5.9 µM. O75608. recombinant LYPLA1, FP-Rh probe fluorescence polarization;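 active means inhibition above the mean of all tested compounds plus 3 SD, set per campaign, cut at about 14% in these data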;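 further: inhibitors block serine hydrolase probe labeling of LYPLA1 so polarization falls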
# PAD4 inh – inhibitors of human PAD4 | Q9UM07 | recombinant PAD4, RCA probe fluorescence polarization | inhibition, % at 6.36 µM | 0.41% of 330,000 active | AID 485272;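 active means percent inhibition above a cutoff equal to the mean of all tested compounds plus 3 SD, cut at about 15% in these data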
# RBBP9 inhibitor – blocks human serine hydrolase RBBP9; AID 1515; 0.2% of 220,000 active; recombinant RBBP9, FP-Rh probe fluorescence polarization; inhibition, % at 7.94 µM; O75884;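 active means inhibition above the campaign mean of all tested compounds plus 3 SD, cut at about 14% in these data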
# Target sequence (O75884 whole entry, looked up): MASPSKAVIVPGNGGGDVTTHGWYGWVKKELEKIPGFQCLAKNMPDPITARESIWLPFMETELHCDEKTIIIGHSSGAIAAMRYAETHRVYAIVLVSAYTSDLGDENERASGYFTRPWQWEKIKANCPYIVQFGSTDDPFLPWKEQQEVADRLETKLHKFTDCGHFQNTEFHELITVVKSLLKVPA
#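 Test system – recombinant human RBBP9 · Input – RBBP9 2.5 µM in dispensing solution, pre-mixing · Medium – Tris buffer pH 8.0, NaCl, Pluronic · Schedule – preincubation 30 min plus labeling 45 min at 25 °C · Measured by – fluorescence polarization · Measure – % inhibition · Controls – DMSO and no-protein wells · Replicates – one well per compound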
# LYPLA2 inh – counter-screen for PME1 inhibitors: inhibitors of human LYPLA2. O95372. recombinant LYPLA2, FP-Rh probe fluorescence polarization. inhibition, % at 5.9 µM. 0.38% of 320,000 active;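 active means inhibition above the screen-wide mean plus 3 SD, limit set per campaign, cut at about 26% in these data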
# Target sequence (O95372 whole entry, looked up): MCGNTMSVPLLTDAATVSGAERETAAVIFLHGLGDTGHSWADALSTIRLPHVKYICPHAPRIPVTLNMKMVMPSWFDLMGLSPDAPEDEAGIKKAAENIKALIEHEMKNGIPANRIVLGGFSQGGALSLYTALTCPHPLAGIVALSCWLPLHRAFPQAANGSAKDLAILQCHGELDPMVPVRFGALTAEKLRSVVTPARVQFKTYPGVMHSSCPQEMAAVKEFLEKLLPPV
# Fam108B counter – blocks mouse Fam108B hydrolase in RBBP9 counter-screen; recombinant Fam108B, FP-Rh probe fluorescence polarization; inhibition, % at 9.51 µM; 0.33% of 300,000 active;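 active means inhibition above the screen mean inhibition plus 3 SD, computed separately per campaign, cut at about 18% in these data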;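 further: inhibitors lower polarization as less probe binds the enzyme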
# PME-1 inh – PME-1 (human) inhibition; 0.53% of 320,000 active; inhibition, % at 5.9 µM; recombinant PME-1, FP-Rh probe fluorescence polarization; AID 2130; Q9Y570;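 active means inhibition above the campaign mean of all compounds plus 3 SD, cut at about 26% in these data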;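 further: competitive labeling of PME-1 active site by serine hydrolase directed probe; inhibitors block probe labeling so polarization falls and inhibition rises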
# Hits are given with their value; i = inactive; nt = no result given. Most compounds without a hit are left out; they make up all but 1.3% or so of the library.
SMILES,LYPLA1 counter,PAD4 inh,RBBP9 inhibitor,LYPLA2 inh,Fam108B counter,PME-1 inh
COc1ccc(CC2(CO)CCN(S(=O)(=O)c3sccc3C)CC2)cc1,i,i,i,i,i,i
CCOc1cccc(/C=C/c2ccc3cccc(O)c3n2)c1O,i,i,nt,i,i,35.8
COc1cccc(NC(=O)CN(C)C(=O)C(CCSC)NC(=O)c2ccco2)c1 (configuration not stated),i,i,nt,i,nt,i
CC1=NC(=O)C(N=Nc2cccc(O)c2)N1c1ccccc1 (configuration not stated),i,i,i,i,i,30.4
C#CCOCCOCCOCCNc1nc(N2CCN(C(=O)CCCCCCCCCCNC(=O)[C@H]([C@@H](C)CC)n3cc(CCCCCN)nn3)CC2)nc(N2CCN(C(=O)CCCCCCCCCCNC(=O)[C@@H]([C@H](C)CC)n3cc(CCCCCN)nn3)CC2)n1,i,i,nt,57.4,i,i
CCC(=O)N/N=C/c1ccc(-c2ccc([N+](=O)[O-])cc2)o1,i,i,i,i,i,i
C#CCOCCOCCOCCNc1nc(N2CCN(C(=O)CCCCCCCCCCNC(=O)[C@H]([C@@H](C)CC)n3cc(CCCCN=C(N)N)nn3)CC2)nc(N2CCN(C(=O)CCCCCCCCCCNC(=O)[C@H](CO)n3cc(CCCCCN)nn3)CC2)n1,i,i,nt,i,i,i
O=c1c2ccccc2sn1-c1ccc(S(=O)(=O)N2CCCCC2)cc1,i,i,i,i,i,i
Oc1[nH]c2ccccc2c1N=Nc1ncnc2c1oc1ccccc12,i,i,i,i,i,29.6
O=C(NCCCCCCNC(=O)c1cncc(O)c1)c1cncc(O)c1,i,i,i,i,i,i
CN(C)S(=O)(=O)c1cccc(-n2sc3ccccc3c2=O)c1,i,26.7,i,i,i,i
CCn1cc(C(=O)NCCCN2CCC(C)CC2)c(=O)c2cc(S(=O)(=O)N(C)C3CCCCC3)ccc21,i,i,nt,i,i,38.0
O=C1C(=Cc2ccc(Br)o2)C(=O)c2ccccc21,i,i,i,i,55.2,i
COc1ccccc1Nc1nc(-c2sc(NC(=O)c3ccccc3)nc2C)cs1,i,i,i,i,i,i
O=C(CN1CCCc2ccccc21)Nc1cc(S(=O)(=O)N2CCCC2)ccc1Cl,i,i,nt,i,nt,72.9
COc1cccc(CNS(=O)(=O)c2c(C)nc3sccn3c2=O)c1,i,i,nt,i,i,i
Cc1c(C(=O)O)cccc1-c1ccc(/C=N/Nc2ccc(Br)cc2)o1,i,i,i,i,i,28.6
CCOC(=O)N1CC=C2C(C#N)=C(N)C(C#N)(C#N)[C@H](c3cccs3)C2C1 (some centres not stated),i,i,i,i,i,31.5
CCOC(=O)C1=C(C)Nc2ccccc2N/C1=N\S(=O)(=O)c1cccc(Cl)c1,i,i,nt,i,nt,26.2
Cc1ccsc1/C=N/n1c(-c2cc(-c3ccccc3)n[nH]2)n[nH]c1=S,i,i,i,i,i,35
CCc1nnc(NC(=O)c2ccc3ccccc3n2)s1,i,i,i,i,i,i
C=CCn1c(O)c(N=Nc2ccccc2O)c2ccccc21,i,i,nt,i,nt,33.6
S=c1[nH]c(-c2ccccc2)cn1/N=C/c1cccc2ccccc12,i,i,i,i,i,28.3
C#CCOCCOCCOCCNc1nc(N2CCOCC2)nc(N2CCN(C(=O)CCCCCCCCCCNC(=O)[C@@H]([C@H](C)CC)n3cc(CCCCCN)nn3)CC2)n1,i,i,nt,i,i,i
O=C(CNC(=O)c1cccs1)N/N=C/c1c(F)cccc1Cl,i,i,nt,i,i,i
SMILES,LYPLA1 counter,PAD4 inh,RBBP9 inhibitor,LYPLA2 inh,Fam108B counter,PME-1 inh
Cc1ccc(-n2sc3ccccc3c2=O)cc1S(=O)(=O)N1CCCCC1,i,25.5,i,i,i,i
O=c1c2ccccc2nc(N/N=C/c2c(O)ccc3ccccc23)n1O,i,i,i,i,i,34.2
Cc1cccc(C(=O)Oc2ccc(/C=N/O)cc2)c1,i,i,i,i,i,i
CC1CCN(CCCn2c(=S)[nH]c3c(sc4ccccc43)c2=O)CC1,i,i,i,i,i,i
N=C(N)c1ccc(N)cc1,i,i,nt,i,i,i
Cc1cnc(C(=O)OCC(=O)c2ccc(C3CCCCC3)cc2)cn1,i,i,nt,i,i,i
Cc1cccc2cc(C#N)c(SCC(=O)Nc3ccccc3N3CCOCC3)nc12,i,i,i,i,i,i
Cc1ccc(C)c(N(C(=O)c2csnn2)C(C(=O)NC2CCCCC2)c2ccccn2)c1 (configuration not stated),i,i,nt,i,i,i
CCN(CC(=O)N1CCCC1)S(=O)(=O)c1ccc2ccccc2c1,i,i,nt,i,i,i
O=C(Nc1ccc(N2CCOCC2)cc1)Nc1ccc(Cl)c(Cl)c1,i,i,i,i,i,28
COc1ccc(-c2cc(-c3c(O)c(OC)c4occc4c3OC)[nH]n2)cc1,i,i,i,i,i,32.6
CC(=O)Nc1ccc(Nc2nc(C)c([N+](=O)[O-])c(Nc3ccccc3)n2)cc1,i,i,i,i,i,30.0
O=C(Nc1ccccc1)Nc1ccno1,i,i,i,i,i,i
O=C(COC(=O)COc1ccccc1Cc1ccccc1)Nc1cccnc1Cl,i,i,i,i,i,i
Cc1cccc(Sc2nc(-c3ccccc3)ncc2C(=O)O)c1,i,i,i,i,i,i
COc1cc(/C=N/NC(=O)c2sc(N)c(C#N)c2C)cc(Br)c1O,i,i,i,i,i,31.2
c1ccc(C2=Nc3ccccc3SC2c2nc3ccccc3[nH]2)cc1 (configuration not stated),i,27.9,i,i,i,i
COc1cc(/C=N/NC(=O)C(Cc2c[nH]c3ccccc23)NC(=O)OCC(C)C)cc([N+](=O)[O-])c1O (configuration not stated),i,i,i,i,i,i
COc1ccc(C(=O)OCC(=O)Nc2c(C)n(C)n(-c3ccccc3)c2=O)cc1,nt,i,nt,nt,nt,nt
NC1=CC(=O)c2cccc3cccc1c23,i,14.9,i,i,i,i
Cc1onc(-c2ccccc2)c1C(=O)N(C)CC(=O)Nc1ccc(F)c(F)c1F,nt,i,nt,nt,nt,nt
COc1cc2c(cc1OC)CN(CC(=O)Nc1ccc(Cl)c(S(=O)(=O)N(C)C)c1)CC2,i,i,i,i,i,39.8
COc1ccc(NC(=O)Cn2c([N+](=O)[O-])cnc2C)cc1Cl,i,i,nt,i,i,i
C/C(=N\Nc1nc2ccccc2s1)c1ccc(Br)s1,i,i,i,i,i,51.5
CN(C)c1ccc(CNC(=O)CN(C)S(=O)(=O)c2cccc3cccnc23)cc1,i,i,i,i,i,33.3

# Source: PubChem
